High-throughput results (PubChem)
In the library only some 5.7% were active in any assay of this set; here they are far more common.
CSC inhib – blocks cancer stem cells. inhibition, % at 7.5 µM. 300,000 tested, 1.1% active. AID 2717. cancer stem cell-like cells viability, luminescence; in the data active = inhibition above about 75%; tested in HMLE shEcad cells
Beta cell apopt – beta cell apoptosis inhibition. protection from apoptosis, % (test concentration not listed). INS-1E cytokine-induced death, ATP luminescence, 48 h; percent of positive-control rescue, neutral wells zero. 300,000 tested, 0.8% active. AID 435005;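 active = Every replicate reaches about 75%, or at least half do and their mean reaches it too, limit read from the data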;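 also: higher means more ATP so stronger rescue from cytokine killing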
SKKanGAS inh – SKKanGAS growth inhibition; inhibition, % at 7.5 µM; S. pyogenes SKKanGAS, kanamycin growth, BacTiter-Glo, 6 h; 300,000 tested, 1.3% active; AID 1662;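 active = mean replicate score, as percent of positive control median, at least 50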;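 also: strain carries kanamycin resistance gene driven by streptokinase promoter and grows in 40 µg/ml kanamycin; loss of luminescence reflects streptokinase promoter inhibition or plain growth inhibition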
Mdm2-MdmX inh – disrupts the human Mdm2-MdmX interaction. SaOS-2 split-luciferase Mdm2/MdmX complementation, luminescence. inhibition, % at 8 µM. 330,000 tested, 3% active;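 active = inhibition of at least 50% at 8 µM in the primary screen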
Target sequence (O15151 whole entry, looked up): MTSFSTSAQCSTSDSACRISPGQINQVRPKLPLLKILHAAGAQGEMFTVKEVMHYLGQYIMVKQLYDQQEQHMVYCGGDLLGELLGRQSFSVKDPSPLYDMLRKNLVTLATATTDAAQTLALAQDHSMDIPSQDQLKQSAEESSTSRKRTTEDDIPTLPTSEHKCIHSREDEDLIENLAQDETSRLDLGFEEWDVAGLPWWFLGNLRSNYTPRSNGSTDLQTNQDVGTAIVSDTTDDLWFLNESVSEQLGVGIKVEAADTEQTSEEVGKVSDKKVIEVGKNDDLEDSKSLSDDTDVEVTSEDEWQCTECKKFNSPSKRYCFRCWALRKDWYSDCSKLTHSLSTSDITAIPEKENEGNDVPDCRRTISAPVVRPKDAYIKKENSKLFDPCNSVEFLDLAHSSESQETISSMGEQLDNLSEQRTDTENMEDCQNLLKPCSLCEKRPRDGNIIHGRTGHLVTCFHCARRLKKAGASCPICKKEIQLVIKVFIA
Target sequence (Q00987 whole entry, looked up): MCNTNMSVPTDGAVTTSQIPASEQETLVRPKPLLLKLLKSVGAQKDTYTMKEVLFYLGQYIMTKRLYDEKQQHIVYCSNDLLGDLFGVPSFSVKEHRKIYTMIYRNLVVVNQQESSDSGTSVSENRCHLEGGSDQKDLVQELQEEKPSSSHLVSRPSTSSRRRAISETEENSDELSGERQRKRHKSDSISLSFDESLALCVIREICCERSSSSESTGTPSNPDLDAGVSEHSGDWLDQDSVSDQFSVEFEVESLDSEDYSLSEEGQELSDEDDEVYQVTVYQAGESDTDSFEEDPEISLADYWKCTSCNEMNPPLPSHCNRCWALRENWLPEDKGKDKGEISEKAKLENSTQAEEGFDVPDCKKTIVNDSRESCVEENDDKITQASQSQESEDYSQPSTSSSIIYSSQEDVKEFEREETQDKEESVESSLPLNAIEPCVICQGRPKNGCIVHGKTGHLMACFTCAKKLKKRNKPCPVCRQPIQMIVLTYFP
T cruzi inh – T. cruzi replication inhibition; T. cruzi beta-gal in NIH3T3, luminescence, 90 h; inhibition, % (test concentration not listed); 300,000 tested, 1.4% active; AID 1885;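 active = mean inhibition across valid replicates above about 55%, limit read from the data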;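 also: signal also drops with host cell toxicity which is not excluded here; higher percent means less beta-gal luminescence so fewer parasites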
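assay system = mouse NIH/3T3 fibroblasts infected with β-gal-expressing T. cruzi Tulahuen C4 | input = 5,000 NIH/3T3 host cells per well | buffer or medium = DMEM plus 2% FBS | timing = 3 h host attachment, then at least 90 h co-culture | measured by = GalScreen luminescence, 60 min | evaluation = luminescence reflecting intracellular parasite burden, expressed as percent inhibition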
Calb FLC – C. albicans growth modulation with fluconazole | 300,000 tested, 0.57% active | C. albicans CaCi-2 (fluconazole-resistant clinical isolate) + fluconazole, Alamar Blue growth, 48 h | growth inhibition, % (concentration not given with the values) | AID 1979;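 active = growth inhibition above about 58% in most replicates, limit read from the data, passing the limit was not always enough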;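 also: all wells also contain fluconazole at 8 µg/ml as a sub-toxic cotreatment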
Of the large screens only hits and unclear results are named; the others gave an inactive call.

NC(=O)c1c(NC(=O)CCCn2cnc([N+](=O)[O-])n2)sc2c1CCCC2	T cruzi inh 60
Fc1ccc(Nc2nc(N/N=C/c3ccco3)nc(N3CCCCC3)n2)cc1	SKKanGAS inh 68, T cruzi inh 60
C/C(=N\NC(=O)c1cc2ccccc2cc1O)c1ccc(C)o1	SKKanGAS inh 62
COc1ccc(C(=O)NCCCOc2cccnc2)cc1OC1CCN(C(C)=O)CC1	none
Cc1ccc(S(=O)(=O)Nc2ccccc2N(C)S(=O)(=O)c2ccc(C)cc2)cc1	Beta cell apopt 109.5
CCN1C(=O)[C@@H]2[C@@H](c3ccc(-c4ccc(F)cc4)c(OC)c3)N3CCCC[C@@]3(C(=O)OC)[C@@H]2C1=O	none (no result: SKKanGAS inh, T cruzi inh, Calb FLC)
CC(C)c1ccc2[nH]c(O)c(N=NC(=O)c3cccc(S(=O)(=O)N4CCCCC4)c3)c2c1	SKKanGAS inh 107, T cruzi inh 69
COc1ccc(S(=O)(=O)N(C)CC(=O)NCc2ccccn2)cc1	none
O=C(NNC(=S)NC(=O)c1cccc([N+](=O)[O-])c1)c1ccc(Br)cc1	SKKanGAS inh 67.7 (no result: Calb FLC)
COC(=O)c1c(NC(NC(=O)C(C)C)C(Cl)(Cl)Cl)sc2c1CCC2 (stereo unspecified)	none
Cc1nc(SC(C(N)=O)c2ccccc2)c(C#N)c(C)c1C (stereo unspecified)	none
CC(=O)Nc1ccc(S(=O)(=O)N2CCSC2c2ccco2)cc1 (stereo unspecified)	none
COc1ccccc1NC(c1cccnc1)c1ccc2cccnc2c1O (stereo unspecified)	Calb FLC 82
COc1ccc(-c2cnc(N)nc2-c2ccc(OCc3ccccc3)cc2O)cc1	T cruzi inh 57.9
CN1CCC(N(C)S(=O)(=O)c2ccc(NC(=O)COc3cccc(Cl)c3)cc2)CC1	T cruzi inh 55.9
CC(C)Cc1ccc(CN2CCCC(NC(=O)c3ccnn3C)C2)cc1 (stereo unspecified)	none
CN1/C(=C\C(=O)C[n+]2cccc(Br)c2)C(C)(C)c2ccccc21	Beta cell apopt 100
O=C(Cn1ncc(Cl)c(Cl)c1=O)c1ccc(Cl)cc1	T cruzi inh 75.5 (no result: Mdm2-MdmX inh)
Cc1cc(C)nc(NC(=O)c2ccc([N+](=O)[O-])o2)n1	none
Cn1c(CNc2ccc(Cl)cc2)nc2ccccc21	none
CC1CCCCN1C(=O)C1CCN(c2nc(-c3ccccc3)nc3c2CCC3)CC1 (stereo unspecified)	none
CC(C)Nc1nc(NC(C)C)nc(N(C)N)n1	SKKanGAS inh 56
Cn1c2ccccc2c(=O)c2ccc(C#CC3(N)CCCCC3)cc21	none
OC(COc1ccc(OCc2ccccc2)cc1)CN1CCCCC1 (stereo unspecified)	T cruzi inh 56
O=S(=O)(NCCC1=CCCCC1)c1ccc(F)cc1	T cruzi inh inconclusive (no result: Beta cell apopt)
Cc1cc(C(C)(C)C)ccc1OCCCCN1CCCC1	CSC inhib inconclusive
CN1/C(=C\C(=O)COC(=O)c2ccc(O)c(O)c2)C(C)(C)c2ccccc21	Beta cell apopt 95
Brc1cccc(/C=N/Nc2nc(N3CCCCC3)nc(N3CCCCC3)n2)c1	none
CCOc1ccc(C(=O)NNC(=O)CN2C(=O)NC3(CCCC3)C2=O)cc1	none (no result: SKKanGAS inh, T cruzi inh, Calb FLC)
CC(C)CN1C(=O)C(=O)N(CC(=O)NC(C)CCc2ccccc2)C1=O (stereo unspecified)	none (no result: CSC inhib, Beta cell apopt, SKKanGAS inh, T cruzi inh, Calb FLC)
O=C(c1c[nH]c(C(=O)N2CCN(c3ccccc3F)CC2)c1)c1cccc(Cl)c1Cl	T cruzi inh 60 (no result: CSC inhib, Beta cell apopt, Mdm2-MdmX inh)
COc1ccc(N2CCN(C(CNC(=O)COc3ccccc3)c3ccco3)CC2)cc1 (stereo unspecified)	none
O=C(Nc1ccc(OC(F)(F)F)cc1)N1CCN(c2ccnc3cc(Cl)ccc23)CC1	SKKanGAS inh 65, T cruzi inh 64
CN(C)S(=O)(=O)Oc1cccc(C(=O)Nc2ccc(Cl)c(Cl)c2)c1	CSC inhib inconclusive, Calb FLC 92
CC(=O)c1ccc(S(=O)(=O)N2CCN(C(=O)CCC3CCCC3)CC2)cc1	none (no result: CSC inhib, Beta cell apopt, SKKanGAS inh, T cruzi inh, Calb FLC)
C=C(C)COc1ccc(-c2ncncc2-c2ccc(Br)cc2)c(O)c1	none
Nc1c(C(=O)Nc2ccc3c(c2)OCCO3)nnn1Cc1cccc(Br)c1	CSC inhib 77
Cn1nnnc1SCC1=C(C(=O)O)N2C(=O)[C@@H](NC(=O)[C@H](O)c3ccccc3)[C@H]2SC1	none (no result: Calb FLC)
S=C(NCCCN1CCOCC1)N1CCN(c2nc(-c3ccccc3)cs2)CC1	none
